Screening data from PubChem BioAssay.
PERK inh: blocks human PERK kinase. Q9NZJ5. CHO PERK-DD fusion, SEAP luminescence translation reporter. inhibition, % at 5.6 µM. 220,000 compounds, 0.17% hits. AID 1416;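 active means inhibition above the mean inhibition of all tested compounds plus 3 SD, set separately per screening campaign, cut at about 2.9% in these data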;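 further: PERK kinase domain activated by AP20187 dimerizer at 100 nM; 0% = DMSO with dimerizer and 100% = rapamycin at 8.4 µM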
Rad51 HR inh: blocks human Rad51 in homologous recombination | 200,000 compounds, 0.085% hits | inhibition, % at 10 µM | hRad51 DNA strand exchange, fluorescence dequenching | Q06609 | AID 1385;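 active means inhibition above 40% at the single screening dose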;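 further: 0% = DMSO control wells and 100% = blanks with heterologous ssDNA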
Target sequence (Q06609 whole entry, looked up): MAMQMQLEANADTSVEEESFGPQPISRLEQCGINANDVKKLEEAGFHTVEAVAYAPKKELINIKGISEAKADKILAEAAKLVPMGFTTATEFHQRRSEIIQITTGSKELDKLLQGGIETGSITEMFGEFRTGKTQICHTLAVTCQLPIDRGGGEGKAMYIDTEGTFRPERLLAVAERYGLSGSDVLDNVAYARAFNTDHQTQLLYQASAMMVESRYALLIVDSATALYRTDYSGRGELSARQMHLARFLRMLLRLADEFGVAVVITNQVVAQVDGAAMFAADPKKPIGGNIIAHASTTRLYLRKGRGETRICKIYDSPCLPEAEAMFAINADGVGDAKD
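Material: Human Rad51 nucleoprotein filaments preassembled on unlabelled ssDNA | Also added: Labelled 47-mer dsDNA for strand exchange | Dosing: Single dose, 10 µM final compound | Schedule: 30-min compound preincubation and 15-min exchange, both room temperature | Technique: Fluorescence dequenching at 485/520 nm | Measure: Percent inhibition relative to plate controls and blanks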
TNF death inh: TNF-alpha cell death inhibition in Jurkat FADD-/- cells. Jurkat FADD-/- TNF necroptosis rescue, ATP luminescence, 24 h; 0 = TNF only, 100 = no-TNF cells. activation (protection from cell death), % at 10 µM. 220,000 compounds, 0.068% hits. AID 463075;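 active means activation, meaning protection from cell death, of at least 50% relative to plate controls; inactive means activation below 50%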;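 further: necroptosis triggered by 40 ng/mL TNF-alpha added together with compound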
L929 necroptosis: blocks zVAD induced death of L929 cells; AID 1377; viability rescue, % at 10 µM; L929 zVAD necroptosis rescue, ATP luminescence, 24 h; with zVAD 60 µM; 220,000 compounds, 0.38% hits;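 active means activation, scaled between plate controls, above about 75%, limit read from the data; inactive means activation under that limit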;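 further: 0% = zVAD with DMSO and 100% = DMSO alone without zVAD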
Efa HMGR inh: inhibitors of class II HMG-CoA reductase from Enterococcus faecalis; purified E. faecalis HMGR, NADPH absorbance 340 nm kinetic; inhibition, % at 10 µM; 190,000 compounds, 0.41% hits; AID 1066;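 active means inhibition above a set limit, the median over all tested compounds plus 3 SD, cut at about 9.5% in these data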;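 further: enzyme runs in reverse so mevalonate oxidation gives rising NADPH absorbance; 0% = complete reaction with DMSO and 100% = background rate lacking mevalonate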
* hit, by the source's call. Only some compounds are listed: those with a hit (about 1% of all), similar ones and a draw of the others.

How did CCOC(=O)C1CCN(c2ncnc3c2nnn3Cc2ccccc2Cl)CC1 do in these assays?
PERK inh: 0.7; Rad51 HR inh: 55.4*; TNF death inh: -0.5; L929 necroptosis: 0.4; Efa HMGR inh: -6.3

What do the screens show for `CN(C)Cc1cccc([N+](=O)[O-])c1O`?
PERK inh: 1.7; Rad51 HR inh: 18.5; TNF death inh: 0.5; L929 necroptosis: 0.3

What do the screens show for `CCOC(=O)c1c(NC(=O)CN2CCOCC2)sc(C(=O)NC)c1C`?
PERK inh: -0.7; Rad51 HR inh: -1.5; TNF death inh: -1.2; L929 necroptosis: -0.5; Efa HMGR inh: -0.4

Results for CCOc1cc(/C=N/NC(N)=O)cc(Br)c1OCC(=O)Nc1cccc2ccccc12 ?
PERK inh: -1.0; Rad51 HR inh: 122.5*; TNF death inh: -15.4; L929 necroptosis: -0.4; Efa HMGR inh: 2.0

How did CCOC(=O)c1sc(NC(=O)C2C3C=CC(C3)C2C(=O)O)nc1C (centres undefined) do in these assays?
PERK inh: 3.4*; Rad51 HR inh: 2.2; TNF death inh: 2.1; L929 necroptosis: 1.2; Efa HMGR inh: 0.7

How did CC(C)CCNC(=O)CCCOc1cc(=O)n(C)c2ccccc12 do in these assays?
PERK inh: 0.2; TNF death inh: -8.6; L929 necroptosis: 2.7; Efa HMGR inh: 1.7

How did Cc1ccc(CSc2nnc(-c3ccco3)o2)cc1 do in these assays?
PERK inh: 1.7; TNF death inh: 46.3; L929 necroptosis: 1.0; Efa HMGR inh: -4.7

Results for C=C1C(C(=O)Nc2cccc(OC)c2)C1C(=O)Nc1cccc(OC)c1 (centres undefined) ?
PERK inh: -0.1; Rad51 HR inh: -0.2; TNF death inh: 5.0; L929 necroptosis: 2.1; Efa HMGR inh: -0.1

Results for COc1cc(/C=N/NC(=O)c2ccc(-c3ccccc3)cc2)cc(OC)c1OC ?
PERK inh: -0.9; Rad51 HR inh: 5.1; TNF death inh: 2.4; L929 necroptosis: 1.5; Efa HMGR inh: 12.5*

How did CCOC(=O)c1sc(N/N=C/c2ccccc2)nc1C do in these assays?
PERK inh: 0.1; Rad51 HR inh: -9.6; TNF death inh: 4.8; L929 necroptosis: 3.2; Efa HMGR inh: 9.9*

Results for COc1ccc(C(=O)NCC(=O)OC2CCCCC2=O)cc1 (centres undefined) ?
PERK inh: 3.6*; Rad51 HR inh: -5.9; TNF death inh: -0.3; L929 necroptosis: -1.0; Efa HMGR inh: -4.0

What do the screens show for `CC(C)c1nnc(-c2ccc(Cl)cc2)c(N(C)C)n1`?
PERK inh: 1.5; Rad51 HR inh: 3.6; TNF death inh: 74.8*; L929 necroptosis: -0.2; Efa HMGR inh: -3.5

Results for S=C1NCCc2ccc(Cl)cc2C1c1ccccc1 (centres undefined) ?
PERK inh: 0.9; Rad51 HR inh: 0.3; TNF death inh: -2.2; L929 necroptosis: 0.0; Efa HMGR inh: 16.6*

How did O=C(Nc1cccc2cccnc12)c1ccc(Br)o1 do in these assays?
PERK inh: 0.1; TNF death inh: -5.2; L929 necroptosis: 76.4*; Efa HMGR inh: -2.8

What do the screens show for `COc1ccccc1-c1cc(C(F)(F)F)nc(S(=O)(=O)CCCC(=O)O)n1`?
PERK inh: -0.1; Rad51 HR inh: 6.5; TNF death inh: -8.2; L929 necroptosis: 0.9; Efa HMGR inh: 11.8*

Results for COc1ccc(N=C2S/C(=C\c3ccc(N4CCOCC4)o3)C(=O)N2CCc2c[nH]c3ccccc23)cc1 ?
PERK inh: 2.1; Rad51 HR inh: 5.3; TNF death inh: -15.5; L929 necroptosis: 35.2; Efa HMGR inh: -4.6

How did COc1ccc(NC(=O)c2ccc(-c3nn(C)c(=O)c4ccccc34)cc2)cc1 do in these assays?
PERK inh: -0.5; Rad51 HR inh: -1.3; TNF death inh: -0.2; L929 necroptosis: 15.2; Efa HMGR inh: -3.6

Results for COC(=O)c1ccc(OCCOc2ccc(C(=O)OC)cc2)cc1 ?
PERK inh: 3.5*; Rad51 HR inh: -11.7; TNF death inh: 0.2; L929 necroptosis: -0.2; Efa HMGR inh: -6.7

Results for CCOC(=O)c1c(NS(C)(=O)=O)sc2c1CCC(C)C2 (centres undefined) ?
PERK inh: -0.5; Rad51 HR inh: 88.8*; TNF death inh: -2.6; L929 necroptosis: 0.3; Efa HMGR inh: -0.4

How did Cc1ccc(NN2C(=O)C=C(c3ccccc3)C2=O)cc1 do in these assays?
PERK inh: 0.5; Rad51 HR inh: -14.9; TNF death inh: -2.7; L929 necroptosis: -1.3; Efa HMGR inh: -2.6

How did CCOC(=O)N1CCC2(CC1)C(C#N)=C(N)Oc1n[nH]c(C)c12 do in these assays?
PERK inh: 0.2; Rad51 HR inh: 13.4; TNF death inh: -0.7; L929 necroptosis: 0.1; Efa HMGR inh: 10.0*

How did CC1(C)CC(=O)C=C(NCc2ccccc2)C1 do in these assays?
PERK inh: 1.3; Rad51 HR inh: -5.2; TNF death inh: 3.0; L929 necroptosis: 0.1; Efa HMGR inh: 1.5

What do the screens show for `O=C(N/N=C/c1cc(Br)cc(Br)c1O)c1cccc(N2CCCC2=O)c1`?
PERK inh: 1.1; Rad51 HR inh: -20.6; TNF death inh: -9.8; L929 necroptosis: 58.0; Efa HMGR inh: 14.3*

How did CCOc1cccc(C(=O)NC(=S)Nc2ccc(Cl)cc2C(=O)O)c1 do in these assays?
PERK inh: 1.2; Rad51 HR inh: 2.4; TNF death inh: 0.5; L929 necroptosis: 9.5; Efa HMGR inh: 3.7

What do the screens show for `O=C(c1ccc([N+](=O)[O-])cc1)n1nc(-c2ccccc2)nc1NCc1ccccc1`?
PERK inh: 0.4; TNF death inh: -1.2; L929 necroptosis: 47.6; Efa HMGR inh: -9.2

Results for O=C(c1ccco1)N1CCN(c2ncnc3c2nnn3Cc2ccccc2Cl)CC1 ?
PERK inh: -1.2; Rad51 HR inh: -0.6; TNF death inh: -2.1; Efa HMGR inh: -5.9

How did CCCCOCCCNC(=O)c1ccc(OCC)cc1 do in these assays?
PERK inh: 0.3; TNF death inh: -0.7; L929 necroptosis: 0.1; Efa HMGR inh: 10.3*

What do the screens show for `O=C1CC(C(=O)Nc2cccc(Cl)c2)n2ncnc2N1` (centres undefined)?
PERK inh: 0.3; Rad51 HR inh: 0.5; TNF death inh: 1.6; L929 necroptosis: 2.3; Efa HMGR inh: 11.6*

What do the screens show for `COc1cc(OC)c(OC)cc1CN1CCCC(C(=O)c2sccc2C)C1` (centres undefined)?
PERK inh: -1.0; TNF death inh: 4.1; L929 necroptosis: -0.6

Results for Cc1nc2scc(-c3cccs3)c2c(=O)n1CC(=O)O ?
PERK inh: 1.6; Rad51 HR inh: 115.2*; TNF death inh: 1.5; L929 necroptosis: -0.7; Efa HMGR inh: -2.2

What do the screens show for `CC1CCCCN1C(=S)NCc1ccco1` (centres undefined)?
PERK inh: 0.5; Rad51 HR inh: 2.1; TNF death inh: 1.1; L929 necroptosis: 1.6; Efa HMGR inh: 2.6

How did CCOC(=O)c1sc(NC(=O)CSc2nccc(C)n2)nc1C do in these assays?
PERK inh: 0.4; Rad51 HR inh: 5.4; TNF death inh: 2.5; L929 necroptosis: 2.1; Efa HMGR inh: 19.1*
